Converted amounts (≈) assume the structure as drawn. The source made the active and inactive calls. No cut-off for these calls is given here.
Assays:
Candida albicans = assay: Antimicrobial activity against Candida albicans ATCC 90028; format: functional
Procedure, shortened: (§1)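 Subcultured organism diluted in its incubation broth for the inoculum. Samples were dissolved in DMSO, serially diluted in normal saline and tested in duplicate, starting at a final 50 µg/mL for pure compounds and 500 µg/mL for extracts. Growth and media-only controls were included. OD630 was read before and after incubation, and IC50/MIC was taken from percent growth versus concentration. MFC/MBC came from 5 µL subcultured onto agar.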

Staphylococcus aureus [1] = assay: Antimicrobial activity against Staphylococcus aureus ATCC 29213; format: functional, organism-based
Procedure, shortened: (§2)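 Broth microdilution in duplicate. Samples are dissolved in DMSO, serially diluted in normal saline, and mixed with inoculum from subcultured organism diluted in its incubation broth. The top final concentration is 50 µg/mL for pure compounds and 500 µg/mL for crude extracts. Controls are tetracycline, growth and media blank. OD630 is read before and after incubation, and percent growth is plotted against concentration to give IC50/MIC. MBC is found by plating 5 µL from each duplicate on agar.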

[2] = test system: Mycobacterium intracellulare; assay: Antimicrobial activity against Mycobacterium intracellular ATCC 23068; format: functional
Procedure, shortened: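 Inoculum was subcultured organism diluted in its incubation broth. Samples were dissolved in DMSO, serially diluted in saline and run in duplicate, with final concentrations starting at 50 µg/mL for pure compounds and 500 µg/mL for extracts. Tetracycline reference, growth and blank controls were included. Plates were inspected visually. MBC came from 5 µL of each well plated on agar.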

Cryptococcus neoformans = assay: Antimicrobial activity against Cryptococcus neoformans ATCC 90113; format: functional; procedure, shortened: as §1
Aspergillus fumigatus = assay: Antimicrobial activity against Aspergillus fumigatus ATCC 90906; format: functional
Procedure, shortened: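 Growth was removed from a slant into 50 mL YPD broth for the inoculum. DMSO-dissolved samples were serially diluted in saline and run in duplicate, starting at a final 50 µg/mL for pure compounds and 500 µg/mL for extracts. Amphotericin B reference, growth and blank controls were included. Endpoints were read visually. MFC came from 5 µL of each duplicate transferred to agar.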

Pseudomonas aeruginosa = assay: Antimicrobial activity against Pseudomonas aeruginosa ATCC 27853; format: functional; procedure, shortened: as §1
Staphylococcus aureus [3] = assay: Antimicrobial activity against methicillin-resistant Staphylococcus aureus ATCC 43300; format: functional, organism-based; procedure, shortened: as §2

SMILES	Activity (Candida albicans)	Activity (Staphylococcus aureus [1])	Activity [2]	Activity (Cryptococcus neoformans)	Activity (Aspergillus fumigatus)	Activity (Pseudomonas aeruginosa)	Activity (Staphylococcus aureus [3])	MIC (Candida albicans) [µg/mL]	IC50 (Staphylococcus aureus [1]) [µg/mL]	MIC [2] [µg/mL]	MIC (Cryptococcus neoformans) [µg/mL]	MIC (Aspergillus fumigatus) [µg/mL]	MIC (Pseudomonas aeruginosa) [µg/mL]	IC50 (Staphylococcus aureus [3]) [µg/mL]
COc1cc(C(=O)OCC2=CC[C@@]3(C)CCC(C(C)C)=C3CC2)ccc1O	inactive	inactive	inactive	inactive	inactive	inactive	inactive	–	–	–	–	–	–	–
CC(C)C1=C2CCC(COC(=O)c3ccc(O)cc3)=CC[C@@]2(C)CC1	–	–	–	–	–	–	–	6.25 (≈ 18.4 µM)	1.5 (≈ 4.41 µM)	6.25 (≈ 18.4 µM)	6.25 (≈ 18.4 µM)	6.25 (≈ 18.4 µM)	6.25 (≈ 18.4 µM)	2 (≈ 5.87 µM)
CC1=CC[C@@]2(C)CC[C@@](O)(C(C)C)[C@@H]2[C@@H](OC(=O)c2ccccc2)C1	inactive	inactive	inactive	inactive	inactive	inactive	inactive	–	–	–	–	–	–	–
CC1=CC[C@@]2(C)CC[C@@](O)(C(C)C)[C@@H]2[C@@H](O)C1	inactive	inactive	inactive	inactive	inactive	inactive	inactive	–	–	–	–	–	–	–
CC(C)[C@]1(O)CC[C@]2(C)C[C@@H]3O[C@]3(C)C[C@H](O)[C@H]21	inactive	inactive	inactive	inactive	inactive	inactive	inactive	–	–	–	–	–	–	–

— ChEMBL document CHEMBL1150807, “Daucane sesquiterpenes from Ferula hermonis” (J Nat Prod, 2001)
